From ChEMBL document CHEMBL4422612, “Small Molecule Inhibitor that Stabilizes the Autoinhibited Conformation of the Oncogenic Tyrosine Phosphatase SHP2” (J Med Chem, 2019)
Numbering of substitutions follows the chain as printed. The source made the active and inactive calls. The rule behind the calls is not given here.

How the values were obtained:
[1] = test system: T1, Tyrosine-protein phosphatase non-receptor type 11 (Homo sapiens), Q06124 [E76K]; assay: Inhibition of Ptpn11 E76K mutant in bone marrow cells isolated from JMML patient assessed as inhibition of GM-CSF-induced colony forming units at 1.25 to 5 uM after 14 days by inverted microscopy; assay type: cell-based
T1 sequence (whole entry): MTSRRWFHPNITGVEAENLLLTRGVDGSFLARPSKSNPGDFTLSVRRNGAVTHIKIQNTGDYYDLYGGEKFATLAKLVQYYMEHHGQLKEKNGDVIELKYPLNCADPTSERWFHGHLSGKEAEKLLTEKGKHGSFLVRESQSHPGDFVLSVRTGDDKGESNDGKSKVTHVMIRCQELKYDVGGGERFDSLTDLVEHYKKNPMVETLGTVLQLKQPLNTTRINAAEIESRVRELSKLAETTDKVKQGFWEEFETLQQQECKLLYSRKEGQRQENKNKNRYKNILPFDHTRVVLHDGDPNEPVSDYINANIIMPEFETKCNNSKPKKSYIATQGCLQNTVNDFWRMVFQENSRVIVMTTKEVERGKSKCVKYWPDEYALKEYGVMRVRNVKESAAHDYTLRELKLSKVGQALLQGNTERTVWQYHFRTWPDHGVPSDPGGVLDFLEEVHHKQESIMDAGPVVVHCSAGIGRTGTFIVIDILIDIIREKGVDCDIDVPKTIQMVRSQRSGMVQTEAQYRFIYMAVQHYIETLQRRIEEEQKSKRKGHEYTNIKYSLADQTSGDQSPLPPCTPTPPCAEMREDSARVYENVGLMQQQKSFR
Outline: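 JMML patient splenocytes, marrow or blood cells (PTPN11 E76K/+), 5×10⁴ cells/mL, with healthy apheresis controls. Plated in 0.9% methylcellulose IMDM with 30% FBS, glutamine, β-mercaptoethanol and GM-CSF 1.0 ng/mL, plus compound or DMSO. Myeloid colonies counted at 14 days, 37 °C, 5% CO2, normalized to DMSO.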

[2] = test system: T2, Tyrosine-protein phosphatase non-receptor type 11 (Mus musculus), P35235 [E76K]; assay: Inhibition of Ptpn11 E76K mutant in Ptpn11 E76K mutant /Mx1-Cre containing mouse bone marrow cells assessed as reduction in GM-CSF-induced colony forming units at 1.25 to 5 uM after 7 days by inverted microscopy
T2 sequence (whole entry): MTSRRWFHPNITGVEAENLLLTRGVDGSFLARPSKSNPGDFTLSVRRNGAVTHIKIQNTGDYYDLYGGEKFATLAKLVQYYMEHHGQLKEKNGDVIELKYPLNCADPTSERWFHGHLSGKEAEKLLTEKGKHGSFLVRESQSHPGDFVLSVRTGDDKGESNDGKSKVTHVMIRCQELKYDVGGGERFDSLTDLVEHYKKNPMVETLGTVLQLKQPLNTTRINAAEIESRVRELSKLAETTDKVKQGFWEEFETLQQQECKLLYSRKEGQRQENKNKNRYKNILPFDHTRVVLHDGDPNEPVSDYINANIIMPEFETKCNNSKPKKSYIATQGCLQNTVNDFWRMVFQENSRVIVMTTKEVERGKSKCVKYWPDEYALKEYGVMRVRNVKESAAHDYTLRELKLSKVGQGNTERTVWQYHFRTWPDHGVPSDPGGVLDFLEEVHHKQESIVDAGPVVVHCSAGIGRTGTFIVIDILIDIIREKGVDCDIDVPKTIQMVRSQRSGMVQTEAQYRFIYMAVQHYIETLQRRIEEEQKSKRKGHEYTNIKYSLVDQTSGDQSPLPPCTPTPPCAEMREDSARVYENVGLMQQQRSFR
Outline: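 Bone marrow from Ptpn11 E76K/+/Mx1-Cre+ and +/+/Mx1-Cre+ mice, 2×10⁴ cells/mL, in 0.9% methylcellulose IMDM with 30% FBS and GM-CSF 1.0 ng/mL, plus compound or DMSO. CFU-GM and CFU-M counted at day 7, normalized to WT DMSO colonies. Mean ± SD of three experiments.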

[3] = test system: NCI-H661; assay: Induction of cell cycle arrest in human NCI-H661 cells at 10 to 20 uM after 24 hrs by propidium iodide-staining based FACS analysis; assay type: functional
Outline: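 H661 cells treated with 0, 10 or 20 µM for 24 h; cell cycle profile by propidium iodide staining and FACS. Profiles are representative of three independent experiments.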

[4] = test system: T1, Tyrosine-protein phosphatase non-receptor type 11 (Homo sapiens), Q06124 [E76K]; assay: Inhibition of recombinant full length human GST-tagged SHP2 E76K mutant using phospho-peptide as substrate pre-incubated for 30 mins before substrate addition and measured after 30 mins
[5] = target: T3, Tyrosine-protein phosphatase non-receptor type 11 (Homo sapiens) (UniProt Q06124); assay: Inhibition of wild type recombinant human SHP2 at 50 uM using H-Glu-Phe-pTyr-Ala-Glu-Val-Gly-Arg-Ser-Pro-Pro-Asp-Pro-Ala-Lys as substrate preincubated for 30 mins followed by substrate addition and measured after 30 mins by Malachite Green-reagent based assay
T3 sequence (whole entry): T2 sequence (whole entry) with K76E, V450M, V550A, R590K
Outline: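 Full-length SHP2 or SHP1 (0.1 µg) preincubated with compound 30 min at room temperature in 25 mM Tris-HCl pH 7.4, 50 mM NaCl, 5 mM DTT, 2.5 mM EDTA. Phospho-peptide substrate added to 50 µM final; 30 min at 30 °C. Released phosphate read by Malachite Green at OD620. IC50 from six concentrations; three experiments.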

[6] = target: T3, Tyrosine-protein phosphatase non-receptor type 11 (Homo sapiens); assay: Binding affinity to His-tagged SHP2 (unknown origin) assessed as melting temperature at 10 uM measured every 50 secs by thermal shift assay (reference value: 43.5 +/- 0.95 degC)
[7] = target: T3, Tyrosine-protein phosphatase non-receptor type 11 (Homo sapiens); assay: Mixed type inhibition of human wild-type full length SHP2 assessed as substrate [Et] at 20 uM using H-Glu-Phe-pTyr-Ala-Glu-Val-Gly-Arg-Ser-Pro-Pro-Asp-Pro-Ala-Lys as substrate by Lineweaver-Burk plot analysis (reference value: 0.029 uM)

inhibition [1]: Active
inhibition [2]: Active
inhibition [4]: Dose-dependent effect
inhibition [5]: Active
Tm [6]: 47.2 °C
Activity [7]: 0.029 µM
SMILES: CCOc1cc(O)c(C(=O)/C=C/c2ccc(Cl)cc2Cl)cc1CN1CCC=C(n2c(=O)[nH]c3ccccc32)C1
Activity [3]: Active
